Assay results from ChEMBL document CHEMBL2331206, “Genomics-guided discovery of thailanstatins A, B, and C As pre-mRNA splicing inhibitors and antiproliferative agents from Burkholderia thailandensis MSMB43” (J Nat Prod, 2013).

How the values were obtained:
[1] = tested on: SK-OV-3; assay: Antiproliferative activity against human SKOV3 cells assessed as growth inhibition measured after 48 hrs by MTT assay; format: functional; conditions: SK-OV-3, 48 h
Summary of the method: (§1)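 Cells seeded at 10,000 or 15,000 per well, incubated overnight at 37 °C, then exposed to serial three-fold dilutions of compound (10 mM DMSO stocks) for 48 h at 37 °C. MTT added for 4 h at 37 °C, absorbance read at 570 and 690 nm. Viability = 100×(T−T0)/(C−T0) versus vehicle. Triplicate wells; GI50 from log concentration versus normalized viability.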

[2] = tested on: MDA-MB-231; assay: Antiproliferative activity against human MDA-MB-231 cells assessed as growth inhibition measured after 48 hrs by MTT assay; format: functional; conditions: MDA-MB-231, 48 h; summary of the method: as §1
[3] = Antiproliferative activity against human NCI-H232A cells assessed as growth inhibition measured after 48 hrs by MTT assay; format: functional; summary of the method: as §1
[4] = tested on: DU-145; assay: Antiproliferative activity against human DU145 cells assessed as growth inhibition measured after 48 hrs by MTT assay; format: functional; conditions: DU-145, 48 h; summary of the method: as §1
[5] = Stability of the compound in phosphate buffer assessed as compound remaining after 8 to 78 hrs at pH 7.4 at 37 degC by HPLC; format: physicochemical
Summary of the method: (§2)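 Compound (10 µL of 10 mM DMSO stock) added to 10 mL phosphate buffer pH 7.4 containing benzoic acid and DMSO, sealed and held at 37 °C. Samples (20 µL) analysed by reverse-phase C18 HPLC at multiple time points; half-life determined from remaining compound.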

[6] = Stability of the compound in phosphate buffer at pH 7.4 at 37 degC by HPLC; format: physicochemical; summary of the method: as §2
[7] = tested on: HEK293; assay: Inhibition of Pre-mRNA splicing in human HEK293 cells using biotin-labeled Ad2 pre-mRNA by exonjunction complex (EJC) immunoprecipitation assay
[8] = tested on: HEK293; assay: Inhibition of Pre-mRNA splicing in human HEK293 cells using p32-labeled CDC14-15 pre-mRNA by exonjunction complex (EJC) immunoprecipitation assay; format: functional, cell-based
[9] = Stability of the compound in phosphate buffer at pH 7 at 37 degC by HPLC; format: physicochemical

SMILES	GI50 [1] [nM]	GI50 [2] [nM]	GI50 [3] [nM]	GI50 [4] [nM]	Stability [5] [%]	half-life [6] [h]	IC50 [7] [nM]	inhibition [8]	half-life [9] [h]
CC(=O)O[C@@H](C)/C=C\C(=O)N[C@@H]1C[C@H](C)[C@H](C/C=C(C)/C=C/[C@H]2O[C@H](CC(=O)O)C[C@@]3(CO3)[C@@H]2O)O[C@@H]1C [THAILANSTATIN A]	2.69	2.58	2.26	1.11	65	> 78	650	–	–
CC(=O)O[C@@H](C)/C=C\C(=O)N[C@@H]1C[C@H](C)[C@H](C/C=C(C)/C=C/[C@H]2O[C@](C)(O)C[C@@]3(CO3)[C@@H]2O)O[C@@H]1C	1.06	2.1	1.94	1.05	38	8	580	Dose-dependent effect	4
CC(/C=C/[C@H]1O[C@H](CC(=O)O)C[C@@](O)(CCl)[C@@H]1O)=C\C[C@@H]1O[C@H](C)[C@H](NC(=O)/C=C\[C@H](C)OC(=O)C(C)C)C[C@@H]1C [THAILANSTATIN C]	5.57	8.82	3.67	2.98	–	25	6840	–	–
CC(=O)O[C@@H](C)/C=C\C(=O)N[C@@H]1C[C@H](C)[C@H](C/C=C(C)/C=C/[C@H]2O[C@H](CC(=O)O)C[C@@](O)(CCl)[C@@H]2O)O[C@@H]1C [THAILANSTATIN B]	4.94	6.22	2.5	3	–	19	6180	–	–
